Measurements taken from ChEMBL document CHEMBL1154312, “Inhibition of ErbB2(Her2) expression with small molecule transcription factor mimics” (Bioorg Med Chem Lett, 2009).
Blank lines part the entries; values can stand above or below the molecule they belong to. Calls of active or inactive are those of the source. The rule behind the calls is not given here.

Assays:
[1] = biological target: T1, ETS-related transcription factor Elf-3/Vitamin D3 receptor-interacting protein (ESX/MED23) (Homo sapiens) (UniProt Q9ULK4+P78545); experiment: Inhibition of ESX-Med23 interaction in human BT474 cells assessed as down regulation of ErbB2 expression after 24 hrs by Western blotting; type: cell-based; conditions: BT-474
[2] = biological target: T1, ETS-related transcription factor Elf-3/Vitamin D3 receptor-interacting protein (ESX/MED23) (Homo sapiens); experiment: Inhibition of ESX-Med23 interaction in human BT474 cells assessed as reduction in ErbB2 mRNA level after 6 hrs by qPCR relative to control; type: cell-based; conditions: BT-474
Outline: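 BT-474 cells given compound in DMSO at 10 μM for 6 h; ErbB2 mRNA quantified by qPCR, normalized to GAPDH and expressed relative to DMSO; average of 16 experiments each in quadruplicate, s.e.m., Student's t-test.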

[3] = biological target: T1, ETS-related transcription factor Elf-3/Vitamin D3 receptor-interacting protein (ESX/MED23) (Homo sapiens); experiment: Inhibition of ESX-Med23 interaction in human SK-BR-3 cells assessed as down regulation of ErbB2 expression by Western blotting; type: cell-based
Outline: (§1)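 SkBr3 cells treated 6 h with compound in DMSO at 0.625–50 μM (comparator 10, 50 μM), DMSO control; ErbB2 protein level by Western blot.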

SK-BR-3 = experiment: Cytotoxicity against human SK-BR-3 cells after 24 hrs by WST-1 assay; type: functional, cell-based
MCF7 = experiment: Cytotoxicity against human MCF7 cells after 24 hrs by WST-1 assay; type: functional, cell-based; conditions: MCF7, 24 h
CAL-27 = experiment: Cytotoxicity against human CAL27 cells; type: functional, cell-based
SCC-25 = experiment: Cytotoxicity against human SCC25 cells; type: functional, cell-based
SCC-15 = experiment: Cytotoxicity against human SCC15 cells; type: functional, cell-based
[4] = biological target: T1, ETS-related transcription factor Elf-3/Vitamin D3 receptor-interacting protein (ESX/MED23) (Homo sapiens); experiment: Inhibition of ESX-Med23 interaction in human BT474 cells assessed as down regulation of ErbB2 expression up to 50 uM by Western blotting; type: cell-based; conditions: BT-474
[5] = biological target: T1, ETS-related transcription factor Elf-3/Vitamin D3 receptor-interacting protein (ESX/MED23) (Homo sapiens); experiment: Inhibition of ESX-Med23 interaction in human SK-BR-3 cells assessed as down regulation of ErbB2 expression at 25 uM by Western blotting; type: cell-based; outline: as §1
[6] = biological target: Mediator of RNA polymerase II transcription subunit 23 (Homo sapiens); experiment: Inhibition of ESX-Med23 interaction assessed as binding affinity to Med23 (352-625) by fluorescence polarization

T1 sequence (P78545 whole entry, looked up): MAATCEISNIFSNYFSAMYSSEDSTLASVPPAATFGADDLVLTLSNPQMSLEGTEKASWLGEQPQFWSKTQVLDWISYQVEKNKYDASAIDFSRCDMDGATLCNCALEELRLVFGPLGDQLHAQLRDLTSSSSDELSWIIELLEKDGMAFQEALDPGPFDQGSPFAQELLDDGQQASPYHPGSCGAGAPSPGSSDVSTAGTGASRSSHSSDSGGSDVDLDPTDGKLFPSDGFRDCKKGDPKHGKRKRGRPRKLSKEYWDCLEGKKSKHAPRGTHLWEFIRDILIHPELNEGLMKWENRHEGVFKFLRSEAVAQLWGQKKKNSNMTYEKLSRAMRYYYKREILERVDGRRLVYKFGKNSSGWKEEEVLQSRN
T1 sequence (Q9ULK4 whole entry, looked up): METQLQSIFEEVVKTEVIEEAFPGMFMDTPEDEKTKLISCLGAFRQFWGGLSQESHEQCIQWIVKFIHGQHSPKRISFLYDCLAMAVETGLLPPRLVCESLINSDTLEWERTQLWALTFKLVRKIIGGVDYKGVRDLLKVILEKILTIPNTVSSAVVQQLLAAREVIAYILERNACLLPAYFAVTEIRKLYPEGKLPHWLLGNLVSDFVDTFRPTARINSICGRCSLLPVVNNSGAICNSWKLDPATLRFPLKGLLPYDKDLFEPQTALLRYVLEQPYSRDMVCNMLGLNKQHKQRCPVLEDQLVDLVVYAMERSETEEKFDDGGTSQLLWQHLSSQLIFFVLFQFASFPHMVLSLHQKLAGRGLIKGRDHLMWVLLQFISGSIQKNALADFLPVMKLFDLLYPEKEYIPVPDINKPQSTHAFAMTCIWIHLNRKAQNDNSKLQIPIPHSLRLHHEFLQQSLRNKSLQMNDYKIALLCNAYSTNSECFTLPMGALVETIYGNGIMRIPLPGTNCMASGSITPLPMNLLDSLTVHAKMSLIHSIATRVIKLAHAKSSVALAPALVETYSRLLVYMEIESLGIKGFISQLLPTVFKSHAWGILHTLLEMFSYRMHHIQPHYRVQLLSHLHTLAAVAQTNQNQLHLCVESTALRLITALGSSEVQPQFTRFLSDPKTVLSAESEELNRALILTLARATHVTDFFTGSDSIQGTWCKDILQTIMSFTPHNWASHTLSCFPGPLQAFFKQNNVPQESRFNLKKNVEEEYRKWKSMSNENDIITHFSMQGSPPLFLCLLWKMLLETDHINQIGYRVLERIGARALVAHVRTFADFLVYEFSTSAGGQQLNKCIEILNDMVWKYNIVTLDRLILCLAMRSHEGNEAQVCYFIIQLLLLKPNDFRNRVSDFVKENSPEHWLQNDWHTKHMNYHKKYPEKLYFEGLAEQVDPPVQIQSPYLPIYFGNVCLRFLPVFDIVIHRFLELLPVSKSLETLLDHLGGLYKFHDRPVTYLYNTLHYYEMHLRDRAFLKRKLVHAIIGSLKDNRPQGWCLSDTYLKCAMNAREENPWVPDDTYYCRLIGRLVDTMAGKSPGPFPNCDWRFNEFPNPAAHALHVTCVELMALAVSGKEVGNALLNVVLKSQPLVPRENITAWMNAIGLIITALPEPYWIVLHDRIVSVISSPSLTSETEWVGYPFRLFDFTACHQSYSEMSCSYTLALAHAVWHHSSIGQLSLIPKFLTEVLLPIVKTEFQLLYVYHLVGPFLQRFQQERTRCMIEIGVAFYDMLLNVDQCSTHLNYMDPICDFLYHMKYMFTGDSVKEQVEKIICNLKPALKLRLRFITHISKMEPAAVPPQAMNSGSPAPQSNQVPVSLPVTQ

Kd [6]: 5.9 µM
Compound: CC(C)C[C@]1(CCO)C[C@H](CNC(=S)Nc2ccc(-c3c4ccc(=O)cc-4oc4cc(O)ccc34)c(C(=O)O)c2)ON1Cc1ccccc1

Kd [6]: 0.62 µM
Compound: CC(C)C[C@]1(CCO)C[C@H](CNC(=S)Nc2ccc(-c3c4ccc(=O)cc-4oc4cc(O)ccc34)c(C(=O)O)c2)ON1Cc1ccc(-c2ccccc2)cc1

Second part, the molecule before the results:

Compound: CC(C)C[C@]1(CCO)C[C@H](CN=[N+]=[N-])ON1Cc1ccc(-c2ccccc2)cc1
Activity [1]: Dose-dependent effect
Activity [2]: Active
Activity [3]: Active
IC50 (SK-BR-3; SK-BR-3, 24 h): 14 µM
IC50 (MCF7): 27 µM
IC50 (CAL-27): 21.8 µM
IC50 (SCC-25): 19.8 µM
IC50 (SCC-15): 19.2 µM

Compound: CC(C)C[C@]1(CCO)C[C@H](CN=[N+]=[N-])ON1Cc1ccc(C(F)(F)F)cc1
Activity [1]: Dose-dependent effect

Compound: CC(C)C[C@]1(CCO)C[C@H](CN=[N+]=[N-])ON1Cc1ccccc1
Activity [4]: inactive
Activity [5]: Active
Activity (SK-BR-3): inactive

Compound: CC(C)C[C@]1(CCO)C[C@H](CNC(=S)Nc2ccc(-c3c4ccc(=O)cc-4oc4cc(O)ccc34)c(C(=O)O)c2)ON1Cc1ccc(C(F)(F)F)cc1
Kd [6]: 0.59 µM

Compound: CC(C)C[C@]1(CCO)C[C@H](CNC(=S)Nc2ccc(-c3c4ccc(=O)cc-4oc4cc(O)ccc34)c(C(=O)O)c2)ON1Cc1ccc2ccccc2c1
Kd [6]: 1 µM

Compound: CC(C)C[C@]1(CCO)C[C@H](CN=[N+]=[N-])ON1Cc1ccc2ccccc2c1
Activity [1]: Dose-dependent effect
